For 37 compounds, Ki, inhibition and Activity results are on record in ChEMBL document CHEMBL1157634, “Differential binding of phenothiazine urea derivatives to wild-type human cholinesterases and butyrylcholinesterase mutants” (Bioorg Med Chem, 2010).

Structures are written as SMILES. Active and inactive are the calls of the source. No cut-off for these calls is given here.

Assay [1] has as its target T1, Acetylcholinesterase (Homo sapiens, UniProt P22303). Description: Inhibition of human recombinant AChE by modified Ellman's spectrophotometric method. A general note: Ellman's reagent forms a yellow product with free thiols.
The target in assay [2] is T2, Cholinesterase (Homo sapiens, UniProt P06276). Description: Inhibition of human plasma BuChE by modified Ellman's spectrophotometric method. Type of assay: cell-free. The method, boiled down: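 Purified human plasma BuChE (~0.05 units in 0.1% gelatin) in DTNB buffer at pH 8.0, 23 °C, read at 412 nm. Inhibitors first screened in 1:10 serial dilutions in 50% acetonitrile. Lineweaver–Burk plots used butyrylthiocholine 3 × 10^-5–1.6 × 10^-4 M without inhibitor and at two inhibitor concentrations. Ki taken as the x-intercept of the slope replot. Runs generally at least in triplicate and averaged.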
T2 sequence (P06276 whole entry): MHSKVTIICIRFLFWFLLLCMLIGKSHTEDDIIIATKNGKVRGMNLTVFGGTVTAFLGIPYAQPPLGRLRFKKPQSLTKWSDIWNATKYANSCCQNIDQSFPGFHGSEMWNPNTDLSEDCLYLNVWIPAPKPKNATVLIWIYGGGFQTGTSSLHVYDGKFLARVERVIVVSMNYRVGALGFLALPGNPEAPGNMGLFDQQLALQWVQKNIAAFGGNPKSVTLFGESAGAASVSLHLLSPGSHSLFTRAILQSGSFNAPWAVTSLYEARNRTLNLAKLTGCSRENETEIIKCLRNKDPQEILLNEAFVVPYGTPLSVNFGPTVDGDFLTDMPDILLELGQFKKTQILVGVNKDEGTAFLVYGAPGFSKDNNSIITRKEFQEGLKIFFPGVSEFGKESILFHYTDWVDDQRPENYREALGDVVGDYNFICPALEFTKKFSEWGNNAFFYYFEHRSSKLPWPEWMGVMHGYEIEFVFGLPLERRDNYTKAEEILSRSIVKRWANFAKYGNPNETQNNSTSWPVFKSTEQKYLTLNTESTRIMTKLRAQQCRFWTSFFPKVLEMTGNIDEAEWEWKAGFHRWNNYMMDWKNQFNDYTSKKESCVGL

The species named for assay [3] is Homo sapiens. Description: Inhibition of human BuChE F329A mutant at 500 nM by modified Ellman's spectrophotometric method. The method, boiled down:
(§1)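 Recombinant human BuChE mutants (D70G, F329A, Y332A), with wild-type BuChE for comparison, tested by modified Ellman assay. Buffered DTNB (usually pH 8.0), 23 °C, single butyrylthiocholine concentration of 1.6 × 10^-4 M final. Inhibitor added in 50% aqueous acetonitrile (final 1.67% v/v). Rate read at 412 nm every 5 s for 1 min.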

Assay [4] addresses T1, Acetylcholinesterase. The assay can be described thus: Inhibition of human AChE at 1.8 uM by Michaelis-Menten analysis in presence of 20 mM acetylthiocholine as substrate. The essentials: (§2)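 Purified recombinant human AChE (~0.03 units in 0.1% aqueous gelatin) in buffered DTNB (usually pH 8.0) at 23 °C. Fixed enzyme and inhibitor concentrations across acetylthiocholine 0.039–40 mM. Inhibitor added in 50% aqueous acetonitrile (final 1.67% v/v). Hydrolysis rate (ΔA/min) read at 412 nm every 5 s for 1 min. Michaelis–Menten plots of rate versus substrate concentration.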

For assay [5], the species on record is Homo sapiens. The assay can be described thus: Inhibition of human BuChE D70G mutant at 50 nM by modified Ellman's spectrophotometric method. The essentials: as §1
Assay [6] has as its target T2, Cholinesterase. Particulars: 500 nM.
The target of assay [7] is T2, Cholinesterase. Particulars: 1.8 uM.
Assay [8] concerns the target T2, Cholinesterase. Particulars: 1.8 uM. This is another data set of the same source.
The species entered for assay [9] is Homo sapiens. The assay can be described thus: Inhibition of human BuChE Y332A mutant assessed as residual activity at 500 nM by modified Ellman's spectrophotometric method relative to control. The method, boiled down: as §1
Assay [10] addresses T2, Cholinesterase. Particulars: 50 nM.
The target of assay [11] is T1, Acetylcholinesterase. The assay can be described thus: Inhibition of human AChE at 1.8 uM by Michaelis-Menten analysis in presence of 10 mM acetylthiocholine as substrate. The method, boiled down: as §2

T1 sequence (P22303 whole entry): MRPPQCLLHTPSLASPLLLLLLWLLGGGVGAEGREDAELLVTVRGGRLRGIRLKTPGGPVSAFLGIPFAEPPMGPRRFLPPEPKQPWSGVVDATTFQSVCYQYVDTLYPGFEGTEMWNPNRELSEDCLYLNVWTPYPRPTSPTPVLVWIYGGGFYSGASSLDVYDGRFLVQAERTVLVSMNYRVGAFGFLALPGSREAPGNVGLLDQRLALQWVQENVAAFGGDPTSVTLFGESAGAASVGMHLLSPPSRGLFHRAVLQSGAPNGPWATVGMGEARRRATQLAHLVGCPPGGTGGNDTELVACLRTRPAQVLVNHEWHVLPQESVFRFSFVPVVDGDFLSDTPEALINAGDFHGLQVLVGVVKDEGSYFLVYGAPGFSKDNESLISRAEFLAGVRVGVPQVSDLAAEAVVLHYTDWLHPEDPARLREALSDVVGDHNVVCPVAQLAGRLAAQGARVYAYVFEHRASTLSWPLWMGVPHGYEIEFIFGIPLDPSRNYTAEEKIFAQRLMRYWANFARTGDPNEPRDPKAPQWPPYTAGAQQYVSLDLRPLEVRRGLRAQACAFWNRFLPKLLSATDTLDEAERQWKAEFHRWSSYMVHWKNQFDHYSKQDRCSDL

Take `Cc1ccc(NC(=O)N2c3ccccc3Sc3ccccc32)cc1`: the Ki (in general, the equilibrium dissociation constant of an inhibitor or competing ligand from its target) at Acetylcholinesterase [1] is “Not Active”; at Cholinesterase [2], 12.1 µM.
For `CCCCNC(=O)N1c2ccccc2Sc2ccccc21`, the figures for the Ki result on Acetylcholinesterase [1] and on Cholinesterase [2] were “Not Active” and 24.7 µM, respectively.
Take `CC(C)N(CCNC(=O)N1c2ccccc2Sc2ccccc21)C(C)C`: the inhibition result in the assay listed under Homo sapiens [3], on Cholinesterase [6], at Cholinesterase [8] and at Acetylcholinesterase [11] was “Active” throughout. The Ki at Acetylcholinesterase [1] (read-out: Ki) worked out at 0.81 µM; on Cholinesterase [2], 0.009 µM. Also, the inhibition result on Acetylcholinesterase [4], in the assay filed under Homo sapiens [5] and at Cholinesterase [7] was “inactive” each time. In the assay filed under Homo sapiens [9], the Activity came to 50%. For the same compound, at Cholinesterase [10], the inhibition (usually the percentage by which the read-out fell short of the control) was 50%.
With `CCN(CC)C(=O)N1c2ccccc2Sc2ccccc21`, the Ki entry is “Not Active” at Acetylcholinesterase [1] and 1.05 µM on Cholinesterase [2].
Taken in the same sequence, the figures for `COCCNC(=O)N1c2ccccc2Sc2ccccc21` were “Not Active” and 29.1 µM.
As for `O=C(NC1CC1)N1c2ccccc2Sc2ccccc21`, the Ki entry on Acetylcholinesterase [1] is “Not Active”; at Cholinesterase [2], 42.5 µM.
As to `O=C(NCCc1ccccc1)N1c2ccccc2Sc2ccccc21`, the Ki result on Acetylcholinesterase [1] was “Not Active”; at Cholinesterase [2], 0.19 µM.
Turning to `O=C(N1CCCCC1)N1c2ccccc2Sc2ccccc21`, the Ki result at Acetylcholinesterase [1] was “Not Active”; at Cholinesterase [2] it was 1.56 µM.
Consider `CN(C)C(=O)N1c2ccccc2Sc2ccccc21`, for which the inhibition constant Ki was 400 µM on Acetylcholinesterase [1] (read-out: Ki) and 9.2 µM on Cholinesterase [2].
Take `O=C(N1CCOCC1)N1c2ccccc2Sc2ccccc21`: the figures for the Ki entry on Acetylcholinesterase [1] and on Cholinesterase [2] were “Not Active” and 7.1 µM, respectively.
For `CN1CCN(C(=O)N2c3ccccc3Sc3ccccc32)CC1`, the inhibitory constant (Ki) entry is “Not Active” on Acetylcholinesterase [1] and 17.1 µM at Cholinesterase [2].
For `CN(CCCNC(=O)N1c2ccccc2Sc2ccccc21)c1ccccc1`, the Ki result was “Not Active” on Acetylcholinesterase [1] and 0.25 µM on Cholinesterase [2].
Consider `CC(C)(C)NC(=O)N1c2ccccc2Sc2ccccc21`, for which the Ki result on Acetylcholinesterase [1] was “Not Active”; on Cholinesterase [2] it was 10.6 µM.
The matching figures for `O=C(NCCCN1CCOCC1)N1c2ccccc2Sc2ccccc21`: “Not Active” and 7.86 µM.
Consider `CCCNC(=O)N1c2ccccc2Sc2ccccc21`, for which the results for the Ki result on Acetylcholinesterase [1] and on Cholinesterase [2] were “Not Active” and 20.5 µM, respectively.
Turning to `NC(=O)N1c2ccccc2Sc2ccccc21`, the Ki at Acetylcholinesterase [1] (read-out: Ki) was 89.3 µM; on Cholinesterase [2], 90.8 µM.
Consider `O=C(N1CCCC1)N1c2ccccc2Sc2ccccc21`, for which the Ki entry is “Not Active” at Acetylcholinesterase [1] and 0.56 µM at Cholinesterase [2].
Consider `O=C(NCCN1CCCCC1)N1c2ccccc2Sc2ccccc21`, for which the Ki at Acetylcholinesterase [1] (read-out: Ki) is 0.62 µM; on Cholinesterase [2], 0.02 µM.
`CCCN(CCC)C(=O)N1c2ccccc2Sc2ccccc21`: the Ki result at Acetylcholinesterase [1] is “Not Active”; at Cholinesterase [2], 0.43 µM.
For the compound `O=C(NCc1cccc2ccccc12)N1c2ccccc2Sc2ccccc21`, the Ki result is “Not Active” at Acetylcholinesterase [1] and 0.15 µM at Cholinesterase [2].
Regarding `O=C(NC1CCCC1)N1c2ccccc2Sc2ccccc21`, the values for the Ki result at Acetylcholinesterase [1] and on Cholinesterase [2] were “Not Active” and 2.99 µM, respectively.
On to `Cc1ccccc1NC(=O)N1c2ccccc2Sc2ccccc21`, for which the figures for the Ki result at Acetylcholinesterase [1] and at Cholinesterase [2] were “Not Active” and 0.71 µM, respectively.
The matching figures for `COc1ccc(NC(=O)N2c3ccccc3Sc3ccccc32)cc1`: “Not Active” and 9.63 µM.
As to `O=C(NCCN1CCOCC1)N1c2ccccc2Sc2ccccc21`, the inhibitory constant (Ki) result on Acetylcholinesterase [1] is “Not Active”; on Cholinesterase [2], 6.91 µM.
For `CC(C)NC(=O)N1c2ccccc2Sc2ccccc21`, the results for the inhibition constant Ki on Acetylcholinesterase [1] (read-out: Ki) and at Cholinesterase [2] were 691 µM and 3.41 µM, respectively.
As to `O=C(NCc1ccccc1)N1c2ccccc2Sc2ccccc21`, the Ki entry on Acetylcholinesterase [1] was “Not Active”; on Cholinesterase [2], 4.45 µM.
Regarding `CC(C)N(C(=O)N1c2ccccc2Sc2ccccc21)C(C)C`, the Ki result at Acetylcholinesterase [1] is “Not Active”; on Cholinesterase [2], 0.18 µM.
Take `O=C(NC1CCC1)N1c2ccccc2Sc2ccccc21`: the Ki result at Acetylcholinesterase [1] was “Not Active”; on Cholinesterase [2], 10 µM.
As to `O=C(NC12CC3CC(CC(C3)C1)C2)N1c2ccccc2Sc2ccccc21`, the Ki entry on Acetylcholinesterase [1] is “Not Active”; on Cholinesterase [2], 0.35 µM.
Turning to `CNC(=O)N1c2ccccc2Sc2ccccc21`, the Ki at Acetylcholinesterase [1] (read-out: Ki) was 9.36 µM; on Cholinesterase [2], 18.3 µM.
`O=C(Nc1ccccc1)N1c2ccccc2Sc2ccccc21`: the Ki entry on Acetylcholinesterase [1] was “Not Active”; on Cholinesterase [2], 0.31 µM.
In the case of `CCN(CC)CCNC(=O)N1c2ccccc2Sc2ccccc21`, the inhibition constant (Ki) at Acetylcholinesterase [1] (read-out: Ki) is 16.3 µM; on Cholinesterase [2] it was 0.51 µM.
Take `O=C(Nc1ccc(Cl)cc1)N1c2ccccc2Sc2ccccc21`: the Ki entry is “Not Active” at Acetylcholinesterase [1] and 4.69 µM at Cholinesterase [2].
Turning to `O=C(NCCN1CCCC1)N1c2ccccc2Sc2ccccc21`, the inhibition constant Ki came out at 29.4 µM on Acetylcholinesterase [1] (read-out: Ki) and 0.21 µM on Cholinesterase [2].
As for `O=C(NC1CCCCC1)N1c2ccccc2Sc2ccccc21`, the Ki result on Acetylcholinesterase [1] was “Not Active”; at Cholinesterase [2] it was 2.81 µM.
Consider `CCNC(=O)N1c2ccccc2Sc2ccccc21`, for which the Ki on Acetylcholinesterase [1] (read-out: Ki) worked out at 1450 µM; at Cholinesterase [2] it was 35 µM.
As for `CC(C)(C)CNC(=O)N1c2ccccc2Sc2ccccc21`, the Ki result at Acetylcholinesterase [1] was “Not Active”; on Cholinesterase [2], 2.66 µM.
